Drawing on ChEMBL document CHEMBL1795205, “The new 5- or 6-azapyrimidine and cyanuric acid derivatives of l-ascorbic acid bearing the free C-5 hydroxy or C-4 amino group at the ethylenic spacer: CD-spectral absolute configuration determination and biological activity evaluations” (Eur J Med Chem, 2011), this text covers IC50 for 15 molecules.

One test concerns HeLa. Description: Cytostatic activity against human HeLa cells assessed as inhibition of cell proliferation after 72 hrs by MTT assay. Type of test: functional, cell-based. The procedure, abridged: (§1)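 Monolayer cells grown in DMEM with 10% FBS were seeded on day 0 at 3000–6000 cells/well, set by each line's doubling time. Agents were added the next step in five 10-fold dilutions (0.01–100) for 72 h, with DMSO ≤0.1% and a solvent control. MTT absorbance was converted to percentage growth versus untreated wells on the same plate. Where all PGs exceeded 50, the top concentration was reported as ">". ANOVA/Tukey, p<0.05.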
A general note: Tetrazolium assays rely on reduction of a dye to a coloured formazan, in cell work by metabolically active cells.

Another test relates to MCF7. Description: Cytostatic activity against human MCF7 cells assessed as inhibition of cell proliferation after 72 hrs by MTT assay. Type of test: functional, cell-based. As to conditions: MCF7, 72 h. The procedure, abridged:
as §1

A further test deals with HepG2. Description: Cytostatic activity against human HepG2 cells assessed as inhibition of cell proliferation after 72 hrs by MTT assay. Type of test: functional, cell-based. As to conditions: HepG2, 72 h. The procedure, abridged: as §1
Another test concerns SW-620. As to the kind of experiment: Cytostatic activity against human SW620 cells assessed as inhibition of cell proliferation after 72 hrs by MTT assay. The format is functional, cell-based. The note with it: SW-620, 72 h. An outline of the steps: as §1
Another test has as its system MIA PaCa-2. Description: Cytostatic activity against human MIAPaCa2 cells assessed as inhibition of cell proliferation after 72 hrs by MTT assay. The format is functional, cell-based. As to conditions: MIA PaCa-2, 72 h. An outline of the steps: as §1
For another test, the system named is WI-38. Description: Cytotoxicity against human WI38 cells assessed as inhibition of cell proliferation after 72 hrs by MTT assay. The note with it: WI-38, 72 h. Type of test: cell-based. The procedure, abridged:
as §1

Some results are limits rather than exact numbers.

Broadly, the IC50 is the concentration that inhibits the measured activity by half. Take `Nc1ccn(CCC2(N)OC(=O)C(OCc3ccccc3)=C2OCc2ccccc2)c(=O)n1` (racemic): the IC50 was > 100 µM with HeLa; 32 µM with MCF7; > 100 µM with HepG2; > 100 µM with SW-620; > 100 µM with MIA PaCa-2; 88.9 µM in the test with WI-38.
Consider `O=C1O/C(=C\Cn2ncc(=O)[nH]c2=O)C(OCc2ccccc2)=C1OCc1ccccc1`, for which the IC50 in the test on HeLa is 45 µM; in the test on MCF7 it was 3.77 µM; in the test with HepG2, 41.3 µM; in the test on SW-620, 36.5 µM; with MIA PaCa-2 it was 20.4 µM; in the test on WI-38 it was 24.6 µM.
In the case of `Nc1ncn(C[C@H](O)[C@H]2OC(=O)C(OCc3ccccc3)=C2OCc2ccccc2)c(=O)n1`, the concentration for half-maximal inhibition (IC50) in the test with HeLa was > 100 µM; with MCF7, 73.8 µM; with HepG2, > 100 µM; in the test with SW-620, > 100 µM; in the test with MIA PaCa-2 it was 71.7 µM; with WI-38, > 100 µM.
For the molecule `NC1(CCn2cc(F)c(=O)[nH]c2=O)OC(=O)C(OCc2ccccc2)=C1OCc1ccccc1` (racemic), the IC50 was > 100 µM in the test with HeLa; 20.9 µM in the test on MCF7; 42.8 µM with HepG2; > 100 µM in the test with SW-620; > 100 µM in the test with MIA PaCa-2; 36.2 µM with WI-38.
With `O=C1O/C(=C\Cn2c(=O)[nH]c(=O)[nH]c2=O)C(O)=C1O`, the IC50 was > 100 µM with HeLa; > 100 µM in the test on MCF7; > 100 µM in the test with HepG2; > 100 µM with SW-620; > 100 µM with MIA PaCa-2; 35.3 µM in the test with WI-38.
As for `O=C1O/C(=C\Cn2c(=O)[nH]c(=O)[nH]c2=O)C(OCc2ccccc2)=C1OCc1ccccc1`, the half-maximal inhibitory concentration (IC50) was > 100 µM with HeLa; 17.8 µM in the test on MCF7; 44.8 µM in the test with HepG2; > 100 µM in the test on SW-620; 37.9 µM in the test on MIA PaCa-2.
With `O=C1O[C@H]([C@@H](O)Cn2c(=O)[nH]c(=O)[nH]c2=O)C(OCc2ccccc2)=C1OCc1ccccc1`, the half-inhibitory concentration (IC50) with HeLa, in the test on MCF7, in the test on HepG2, in the test on SW-620, in the test on MIA PaCa-2 and with WI-38 was > 100 µM in each case.
With `Nc1ccn(C[C@H](O)[C@H]2OC(=O)C(OCc3ccccc3)=C2OCc2ccccc2)c(=O)n1`, the IC50 was > 100 µM with HeLa; 7.34 µM with MCF7; 44.3 µM in the test on HepG2; > 100 µM in the test with SW-620; > 100 µM in the test on MIA PaCa-2; 53.9 µM with WI-38.
In the case of `NC1(CCn2ncc(=O)[nH]c2=O)OC(=O)C(OCc2ccccc2)=C1OCc1ccccc1` (racemic), the IC50 in the test on HeLa, in the test on MCF7, in the test with HepG2, with SW-620, in the test with MIA PaCa-2 and in the test with WI-38 was > 100 µM throughout.
For `Nc1ncn(CCC2(N)OC(=O)C(OCc3ccccc3)=C2OCc2ccccc2)c(=O)n1` (racemic), the concentration for half-maximal inhibition (IC50) with HeLa, in the test on MCF7, in the test on HepG2, in the test on SW-620, in the test on MIA PaCa-2 and with WI-38 was > 100 µM each time.
Turning to `NC1(CCn2ccc(=O)[nH]c2=O)OC(=O)C(OCc2ccccc2)=C1OCc1ccccc1` (racemic), the concentration for half-maximal inhibition (IC50) with HeLa, in the test with MCF7, in the test with HepG2, in the test with SW-620, in the test on MIA PaCa-2 and with WI-38 was > 100 µM throughout.
As for `O=C1O[C@H]([C@@H](O)Cn2ccc(NC(=O)c3ccccc3)nc2=O)C(OCc2ccccc2)=C1OCc1ccccc1`, the half-inhibitory concentration (IC50) with HeLa was 35.9 µM; in the test with MCF7, 4.79 µM; with HepG2 it was 62.2 µM; in the test with SW-620, > 100 µM; with MIA PaCa-2, > 100 µM; with WI-38 it was 8.82 µM.
For `Nc1ncn(C/C=C2\OC(=O)C(O)=C2OCc2ccccc2)c(=O)n1`, the half-maximal inhibitory concentration (IC50) in the test on HeLa, in the test with MCF7, in the test on HepG2, with SW-620, in the test on MIA PaCa-2 and in the test with WI-38 was > 100 µM each time.
`NC1(CCn2c(=O)[nH]c(=O)[nH]c2=O)OC(=O)C(OCc2ccccc2)=C1OCc1ccccc1` (racemic): the IC50 in the test with HeLa is 77.1 µM; in the test with MCF7, 84.9 µM; in the test on HepG2, > 100 µM; in the test on SW-620 it was > 100 µM; in the test with MIA PaCa-2 it was > 100 µM; in the test with WI-38, > 100 µM.
On to `Cc1cn(CCC2(N)OC(=O)C(OCc3ccccc3)=C2OCc2ccccc2)c(=O)[nH]c1=O` (racemic), for which the IC50 in the test on HeLa is > 100 µM; in the test with MCF7 it was 80.4 µM; with HepG2, > 100 µM; in the test with SW-620 it was > 100 µM; in the test on MIA PaCa-2, > 100 µM; in the test with WI-38, > 100 µM.
